# Assay results from ChEMBL document CHEMBL3769383, “Cefsulodin Inspired Potent and Selective Inhibitors of mPTPB, a Virulent Phosphatase from Mycobacterium tuberculosis” (ACS Med Chem Lett, 2015).
# Activity calls are given as the source filed them. The calls are words filed in the database; no cut-off is given here.
# How the values were obtained:
# [1] = Inhibition of Mycobacterium tuberculosis PTPB expressed in Escherichia coli BL21/DE3 cells using pNPP as substrate after 5 mins by spectrophotometry
# [2] = Reversible competitive inhibition of Mycobacterium tuberculosis PTPB expressed in Escherichia coli BL21/DE3 cells using pNPP as substrate after 5 mins
# [3] = tested on: BL21-DE3; test: Inhibition of Mycobacterium tuberculosis PTPB expressed in Escherichia coli BL21/DE3 cells using pNPP as substrate at 200 uM after 5 mins by spectrophotometry
# Method in brief: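 Single-point screen: the test compound is present at 200 μM in the assay (a compound concentration, not a substrate level). The read-out is phosphatase-catalysed hydrolysis of para-nitrophenyl phosphate.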
Structure (SMILES),IC50 [1] [µM],Ki [2] [µM],inhibition [3]
NC(=O)C(c1ccccc1)S(=O)(=O)O (centres undefined),180,73.4,
CC(=O)OCC1=C(C(=O)O)N2C(=O)[C@@H](N)[C@H]2SC1,,,inactive
NC(=O)c1ccncc1,,,inactive
